The values below come from ChEMBL document CHEMBL4014339, “Discovery of 1,4-Benzodiazepine-2,5-dione (BZD) Derivatives as Dual Nucleotide Binding Oligomerization Domain Containing 1/2 (NOD1/NOD2) Antagonists Sensitizing Paclitaxel (PTX) To Suppress Lewis Lung Carcinoma (LLC) Growth in Vivo” (J Med Chem, 2017).

The structures appear in SMILES notation. Activity calls are given as the source filed them. No cut-off for these calls is given here.

Assay [1] is filed under the species Homo sapiens. Nature of the assay: Inhibition of human SEAP assessed as decrease in substrate hydrolysis at 10 uM.
In assay [2] the target is T1, Nucleotide-binding oligomerization domain-containing protein 1 (Homo sapiens, UniProt Q9Y239).
T1 sequence (Q9Y239 whole entry): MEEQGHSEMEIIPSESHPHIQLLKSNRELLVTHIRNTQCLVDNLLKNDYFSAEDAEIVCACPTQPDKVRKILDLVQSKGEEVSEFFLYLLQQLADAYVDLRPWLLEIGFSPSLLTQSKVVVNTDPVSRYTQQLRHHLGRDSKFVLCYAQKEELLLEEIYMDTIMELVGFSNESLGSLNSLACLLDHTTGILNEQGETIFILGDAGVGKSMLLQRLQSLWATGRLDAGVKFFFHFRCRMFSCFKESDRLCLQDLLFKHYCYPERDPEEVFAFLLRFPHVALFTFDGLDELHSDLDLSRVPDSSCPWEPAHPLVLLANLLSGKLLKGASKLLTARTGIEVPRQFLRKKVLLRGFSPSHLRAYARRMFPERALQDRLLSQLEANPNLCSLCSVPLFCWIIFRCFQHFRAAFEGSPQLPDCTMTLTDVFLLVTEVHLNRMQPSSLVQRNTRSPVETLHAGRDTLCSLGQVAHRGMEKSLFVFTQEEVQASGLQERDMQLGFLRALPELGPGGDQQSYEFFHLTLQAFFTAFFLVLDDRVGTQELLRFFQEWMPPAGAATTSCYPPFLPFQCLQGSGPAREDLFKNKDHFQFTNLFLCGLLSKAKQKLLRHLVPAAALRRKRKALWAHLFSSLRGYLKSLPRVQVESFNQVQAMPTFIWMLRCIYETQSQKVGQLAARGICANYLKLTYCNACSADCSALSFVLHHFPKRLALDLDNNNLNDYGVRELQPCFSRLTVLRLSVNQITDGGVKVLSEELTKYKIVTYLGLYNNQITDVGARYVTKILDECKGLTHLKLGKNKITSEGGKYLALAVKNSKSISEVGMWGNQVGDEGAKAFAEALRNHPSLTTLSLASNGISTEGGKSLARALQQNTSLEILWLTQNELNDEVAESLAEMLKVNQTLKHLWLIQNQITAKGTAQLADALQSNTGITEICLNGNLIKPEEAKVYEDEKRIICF
The assay can be described thus: Antagonist activity at human NOD1 expressed in HEK-blue cells assessed as inhibition of C12-iE-DAP-stimulated cell activation preincubated for 3 hrs followed by C12-iE-DAP addition measured after 20 hrs by SEAP reporter gene assay. The assay is classed as cell-based. The essentials:
(§1)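 HEK-Blue hNOD1 or hNOD2 cells preincubated with compound 3 h, then stimulated 20 h with C12-iE-DAP 50 ng/mL (NOD1) or MDP 100 ng/mL (NOD2); SEAP in supernatant quantified. Primary screen at 10 μM, hits repeated in triplicate; IC50 from dose-response, mean ± SD (n = 3), only for compounds reaching ≥50% inhibition at the screening concentration.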

Assay [3] deals with T2, Nucleotide-binding oligomerization domain-containing protein 1 (Homo sapiens) (UniProt Q9Y239).
T2 sequence (whole entry): T1 sequence (Q9Y239 whole entry)
The assay can be described thus: Inhibition of NOD1 in human THP1 cells assessed as suppression of C12-iE-DAP-stimulated JNK phosphorylation at 1 to 10 uM preincubated for 1 hr followed by C12-iE-DAP stimulation after 45 mins by Western blot analysis. The assay is classed as cell-based. The essentials:
(§2)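 PMA (20 ng/mL, 48 h)-differentiated THP1 macrophages rested 24 h in PMA-free medium, serum-starved (0.1% FBS) overnight, pretreated 1 h with compound, stimulated 45 min with C12-iE-DAP 50 ng/mL. Lysates run on 8% SDS-PAGE, immunoblotted for phospho and total RIP2, p38, JNK, ERK and IκBα.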
A general note: Immunoblotting shows a protein as a band on a membrane.

Assay [4] addresses T3, Nucleotide-binding oligomerization domain-containing protein 2 (Homo sapiens, UniProt Q9HC29). Nature of the assay: Antagonist activity at human NOD2 expressed in HEK-Blue cells assessed as inhibition of MDP-stimulated cell activation preincubated for 3 hrs followed by MDP addition measured after 20 hrs by SEAP reporter gene assay. It counts as cell-based. In a few lines: as §1

Assay [5] concerns the target T2, Nucleotide-binding oligomerization domain-containing protein 1 (Homo sapiens). Nature of the assay: Inhibition of NOD1 in human PBMC-derived macrophages assessed as reduction in C12-iE-DAP-stimulated p38 phosphorylation at 1 to 10 uM preincubated for 1 hr followed by C12-iE-DAP stimulation for 45 mins by Western blot analysis.
The target of assay [6] is T3, Nucleotide-binding oligomerization domain-containing protein 2. Nature of the assay: Inhibition of NOD2 in human PBMC-derived macrophages assessed as reduction in MDP-stimulated IL6 mRNA expression preincubated for 1 hr followed by MDP stimulation for 90 mins by RT-qPCR analysis. The essentials: (§3)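 Human CD14+ monocytes from donor PBMC, differentiated 7 days with M-CSF 20 ng/mL to macrophages; 1.0 × 10^6 cells pretreated 1 h with compound (final 0.1% DMSO), then C12-iE-DAP 500 ng/mL or MDP 5 μg/mL for 90 min. IL-6/TNF-α mRNA by qRT-PCR, normalized to GAPDH; stimulated response set to 100%.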
On the technique in general: Real-time PCR tracks product formation cycle by cycle.

The target is the same in assay [7]. Nature of the assay: Inhibition of NOD2 in human PBMC-derived macrophages assessed as reduction in MDP-stimulated TNFalpha mRNA expression preincubated for 1 hr followed by MDP stimulation for 90 mins by RT-qPCR analysis. The essentials: as §3
For assay [8] the target is unchanged. The assay can be described thus: Antagonist activity at human NOD2 expressed in HEK-Blue cells assessed as inhibition of MDP-stimulated cell activation at 5 uM preincubated for 3 hrs followed by MDP addition measured after 20 hrs by SEAP reporter gene assay. It counts as cell-based.
The target is the same in assay [9]. Nature of the assay: Inhibition of NOD2 in human PBMC-derived macrophages assessed as reduction in MDP-stimulated RIP2 phosphorylation at 1 to 10 uM preincubated for 1 hr followed by MDP stimulation for 1 hr by Western blot analysis.
Assay [10] deals with T2, Nucleotide-binding oligomerization domain-containing protein 1 (Homo sapiens). The assay can be described thus: Inhibition of NOD1 in human PBMC-derived macrophages assessed as reduction in C12-iE-DAP-stimulated ERK phosphorylation at 1 to 10 uM preincubated for 1 hr followed by C12-iE-DAP stimulation for 45 mins by Western blot analysis.
Assay [11] shares this target. Nature of the assay: Inhibition of NOD1 in human THP1 cells assessed as reduction of C12-iE-DAP-mediated decrease in IkBalpha levels at 1 to 10 uM preincubated for 1 hr followed by C12-iE-DAP addition measured after 45 mins by Western blot analysis. The assay is classed as cell-based. In a few lines: as §2
For assay [12] the target is unchanged. Nature of the assay: Inhibition of NOD1 in human PBMC-derived macrophages assessed as reduction in C12-iE-DAP-stimulated RIP2 phosphorylation at 1 to 10 uM preincubated for 1 hr followed by C12-iE-DAP stimulation for 45 mins by Western blot analysis.
For assay [13] the target is unchanged. Nature of the assay: Antagonist activity at human NOD1 expressed in HEK-Blue cells assessed as inhibition of C12-iE-DAP-stimulated cell activation at 10 uM preincubated for 3 hrs followed by C12-iE-DAP addition measured after 20 hrs by SEAP reporter gene assay. It counts as cell-based. The essentials: as §1
A general note: In a reporter assay the amount or activity of a reporter protein is the signal.

The target is the same in assay [14]. Nature of the assay: Inhibition of NOD1 in human PBMC-derived macrophages assessed as reduction in C12-iE-DAP-stimulated JNK phosphorylation at 1 to 10 uM preincubated for 1 hr followed by C12-iE-DAP stimulation for 45 mins by Western blot analysis.

T3 sequence (Q9HC29 whole entry, the tested form may be a part): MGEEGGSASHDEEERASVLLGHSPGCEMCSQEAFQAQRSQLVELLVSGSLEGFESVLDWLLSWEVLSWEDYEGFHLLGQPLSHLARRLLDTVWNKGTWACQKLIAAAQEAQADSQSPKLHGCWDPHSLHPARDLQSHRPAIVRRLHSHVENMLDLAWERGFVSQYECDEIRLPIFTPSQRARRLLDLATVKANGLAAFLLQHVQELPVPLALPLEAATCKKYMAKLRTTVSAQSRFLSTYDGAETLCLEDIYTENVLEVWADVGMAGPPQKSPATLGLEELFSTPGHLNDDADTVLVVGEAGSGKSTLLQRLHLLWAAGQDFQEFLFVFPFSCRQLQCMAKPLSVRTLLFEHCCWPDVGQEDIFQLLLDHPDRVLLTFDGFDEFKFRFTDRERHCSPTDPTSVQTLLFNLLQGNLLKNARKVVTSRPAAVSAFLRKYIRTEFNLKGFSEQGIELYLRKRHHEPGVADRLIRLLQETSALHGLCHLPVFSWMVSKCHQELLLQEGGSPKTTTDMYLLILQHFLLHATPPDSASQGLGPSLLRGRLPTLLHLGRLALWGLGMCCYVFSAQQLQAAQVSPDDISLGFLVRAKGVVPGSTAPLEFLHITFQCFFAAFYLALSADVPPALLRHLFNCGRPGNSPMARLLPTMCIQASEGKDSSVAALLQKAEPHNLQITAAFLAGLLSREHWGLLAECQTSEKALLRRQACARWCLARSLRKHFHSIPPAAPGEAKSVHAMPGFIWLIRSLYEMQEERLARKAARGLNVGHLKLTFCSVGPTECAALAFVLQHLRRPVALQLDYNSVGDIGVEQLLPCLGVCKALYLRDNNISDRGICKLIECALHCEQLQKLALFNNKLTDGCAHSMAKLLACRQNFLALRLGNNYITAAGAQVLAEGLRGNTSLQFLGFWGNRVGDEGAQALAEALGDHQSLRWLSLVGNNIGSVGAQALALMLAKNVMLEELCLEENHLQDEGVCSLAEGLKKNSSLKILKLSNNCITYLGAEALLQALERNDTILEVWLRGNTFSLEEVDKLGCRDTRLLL

Regarding `CCCNC(=O)CC[C@H]1NC(=O)c2cc(Oc3cccc(N(C)C)c3)c(NC(=O)COCc3ccccc3)cc2NC1=O`, the inhibition (in general, the change of the read-out against control, counted positive when it falls) in [1] was “inactive”. Besides, the half-inhibitory concentration (IC50) (in general, the concentration at which inhibition is half-maximal) in assay [2] was determined as 2.36 µM; in [4] it was 4.16 µM. Moreover, the inhibition result in [3], in assay [5], in assay [9], in assay [10], in assay [11] and in assay [12] was “Active” each time. Further, the inhibition entry in assay [14] was “Active”. Further, the inhibition result in [6] is “Dose-dependent effect”; in [7], “Dose-dependent effect”; in [8] it was 60.9%; in assay [13], 86.2%.
